Source: PubChem BioAssay
PostGolgi ctrl – growth inhibition of yeast control strain, primary screen, counter-screen for post-Golgi transport modulator project. efflux-deficient yeast background strain, growth absorbance A615, 16 h. inhibition, % at 10 µM. 98,000 compounds, 5% hits. AID 738, 2007
BB579 growth dn – growth inhibitors of yeast BB579 in restrictive medium, primary screen, yeast lifespan-shortening project, S. cerevisiae; OD615, 48 h; inhibition, % at 10 µM; 140,000 compounds, 0.51% hits; AID 804, 2007;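 active = inhibition above a set limit, 3 SD over the mean compound inhibition, cut at about 44% in these data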
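System: Saccharomyces cerevisiae DeaD strain BB579, replicative lifespan model yeast | Buffer or medium: Restrictive glucose-based CSMM-D medium | Times: 4 h preincubation and 48 h exposure at 30 °C | Detection: OD615 turbidity measurement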
Yeast lifespan up – compounds extending yeast replicative lifespan, primary screen, S. cerevisiae, OD615. 130,000 compounds, 0.68% hits. inhibition of the nicotinamide effect, % at 10 µM. S. cerevisiae growth with nicotinamide; deaD strain in restrictive glucose medium;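 active = inhibition above a set limit, placed 3 SD over the median of all compounds, cut at about 26% in these data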;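 also: 0% = nicotinamide-treated wells and 100% = cells grown without nicotinamide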
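Test system – modified budding yeast, DeaD strain · Compound – single dose 10 µM compound, 0.25% DMSO · Times – culture preincubation 4 h, compound exposure 48 h, both 30 °C · Detection – optical density (absorbance) at 615 nm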
PostGolgi yeast – phenotypic screen on post-Golgi transport, primary screen; AID 739, 2007; inhibition, % at 10 µM; post-Golgi transport phenotypic cell assay; 98,000 compounds, 0.9% hits;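 also: yeast cells grown in 1536-well plates; yeast grown about 18 h at 30C before absorbance read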
Active calls of the source: *; · = no result shown. Many of the other results were omitted from the sample, so hits are more common in it than they were. Rule as the data show it, unless noted: active = inhibition above about 30%; inactive = the rest.

SMILES	PostGolgi ctrl	BB579 growth dn	Yeast lifespan up	PostGolgi yeast
Cc1cc(CN2C(=O)c3ccccc3C2=O)cc(N2CCOCC2)c1	12.0	-42.1	-12.3	-10.7
CCC(c1nnnn1C1CCCC1)N1CCN(c2ccccc2F)CC1 (centres undefined)	27.3	-15.8	-0.5	2.3
O=C(/C=C/c1ccncc1)c1ccc(NC(=O)c2ccccc2F)cc1	·	-41.8	2.5	·
COC(=O)CSc1nnc(CNS(=O)(=O)c2ccc(Cl)cc2)n1C	-4.4	9.2	-5.7	-3.7
Cn1cc(C(c2ccccn2)c2cn(C)c3ccccc23)c2ccccc21	52.6*	-37.2	12.8	9.9
Cc1cc(C)nc(NS(=O)(=O)c2ccc(NC(=O)c3ccc(S(=O)(=O)N4CC(C)OC(C)C4)cc3)cc2)n1 (centres undefined)	·	-23.2	0.4	·
CC(=O)c1n[nH]nc1Nc1nc(C)cc(C)n1	·	-24.4	·	·
CC(=O)c1nc2ccccc2n1S(=O)(=O)c1ccc(Cl)cc1	9.9	0.8	-19.6	-0.9
COc1cc2c(C#N)c(N3CCN(c4ccccc4OC)CC3)nc(N)c2c(N)n1	36.5*	-51.8	-23.2	17.4
Cc1nc(N)sc1-c1csc(Nc2ccccn2)n1	0.1	-17.5	-13.6	-1.6
Cc1ccccc1NS(=O)(=O)c1cc(C(=O)N2CCc3ccccc3C2)ccc1C	14.1	-24.6	-12.0	0.0
CN(C)S(=O)(=O)Oc1cccc(C(=O)Nc2cccc(Cl)c2)c1	5.5	-29.2	-15.2	13.2
Cc1ccc(-c2cc(-c3ccccc3C)[nH]n2)c(O)c1	·	100.0*	·	·
Cc1ccc(C(=O)C2C(=O)c3ccccc3C2=O)cc1	25.0	-43.7	69.3*	-3.5
O=C(O)CC(Cc1ccccc1)c1ccc2c(c1)OCO2 (centres undefined)	-7.1	-8.2	-12.6	6.6
CCCN(CCC)C(=O)Cn1c(=O)n(CCCCCC(=O)Nc2ccccc2)c(=O)c2sccc21	·	-0.6	-2.4	·
Cc1ccc(S(=O)(=O)/C(C#N)=C/c2c[nH]c3ccccc23)cc1	67.8*	-26.9	-8.8	0.0
COc1cc(CNC2CCCC2)cc(Cl)c1OCc1ccc(F)cc1	43.9*	-28.3	-16.4	-0.8
Cn1c(Oc2ccccc2NCc2cccc(Br)c2)cc(=O)n(C)c1=O	37.9*	-12.8	-27.2	3.8
Cc1ccc(-c2nnc3sc(CCc4ccccc4)nn23)cc1	30.2*	-75.5	-8.0	6.3
CCCCN(Cc1ccco1)C(=O)c1cc2c(=O)[nH]c3ccc(C)cc3c2s1	36.0*	-49.5	-9.4	-0.4
Cc1nc(N)sc1-c1csc(Nc2ccc(Cl)cn2)n1	41.7*	11.3	-11.0	-3.9
N#C/C(=C/c1cccs1)c1nc2ccccc2[nH]1	·	-14.6	-0.2	·
Cc1ccnc(NC(=O)c2cccc(NS(=O)(=O)c3ccccc3C)c2)c1	29.0	-58.4	-5.5	10.6
CCOC(=O)c1c(C)sc2c1N(C(=O)CN(CC)CC)c1cc(Cl)ccc1S2	4.6	-46.2	1.6	-0.3
SMILES	PostGolgi ctrl	BB579 growth dn	Yeast lifespan up	PostGolgi yeast
O=C(C1CC1)N1CCc2cc(Br)cc(S(=O)(=O)N3CCCCCC3)c21	41.2*	-18.9	-3.0	-1.1
CSCCC(NC(=O)c1cccc([N+](=O)[O-])c1)C(=O)O (centres undefined)	·	-12.4	-1.8	·
CC(=O)Nc1nc(S(=O)(=O)c2ccc(C)cc2)c(Cl)s1	17.4	-42.2	-1.6	3.7
CCOC(=O)Cc1c(C)nc2c(-c3cccc(Br)c3)c[nH]n2c1=O	22.9	-24.4	-21.8	10.5
CCOC(=O)c1c(/N=C/c2ccc(O)cc2O)sc2c1CCC2	·	-8.3	-7.5	·
Cc1[nH]ccc(=O)c1OCc1c(Cl)cccc1Cl	3.8	-16.6	-8.8	8.4
N#Cc1cc(C(=O)c2cc(F)ccc2O)cn(-c2nccs2)c1=O	·	-28.4	41.4*	·
Cc1ccc(C(=O)/C=C/c2ccco2)c(O)c1	·	-37.1	-7.5	·
COc1ccc(-c2cc(-c3cc(F)ccc3O)[nH]n2)cc1OC	30.2*	-8.9	-25.0	1.6
Cc1ccc(-n2nc3ccc(NC(=O)/C=C/c4ccco4)cc3n2)cc1	·	-11.1	-6.2	·
CC(C)(C)c1ccc(C(=O)CC(=O)c2cc(Cl)ccc2O)cc1	27.7	-26.5	-2.9	2.4
CCCSc1nc(N)cc(=O)[nH]1	1.2	-28.2	33.8*	-4.2
Cc1ccccc1-c1nc(S(=O)(=O)c2ccc(Br)cc2)c(NCc2cccnc2)o1	31.3*	-53.1	-11.1	0.3
COc1cccc(NC(=O)c2cccc(OC)c2OC)c1	48.1*	-63.9	-17.7	-8.7
O=S(=O)(Nc1ccc(S(=O)(=O)Nc2nccs2)cc1)c1ccc2c(c1)OCCO2	3.0	-39.5	-12.9	1.6
Cc1c(NC(=O)C(=O)/C=C(/O)c2ccccc2)c(=O)n(-c2ccccc2)n1C	·	-18.3	67.1*	·
CCOc1ccccc1Nc1nnc(SCC(=O)Nc2cccc(S(=O)(=O)NC3=NCCCCC3)c2)s1	·	-23.7	-4.9	·
N#CC(c1cccc(Cl)c1)c1ccc2c(C(F)(F)F)cc(C(F)(F)F)nc2n1 (centres undefined)	101.6*	63.5*	-10.6	99.4*
O=C(CSc1cccc[n+]1[O-])c1cc2ccccc2o1	-1.5	99.2*	-10.5	-5.4
O=C1c2ccccc2-c2onc3c(Oc4ccccc4)cc(O)c1c23	-9.8	-45.6	91.8*	16.6
Cc1ccc(Cl)cc1NC(=O)c1ccc(Cn2cc(Cl)cn2)cc1	·	-18.0	-4.1	·
Cc1ccccc1N(CC(=O)NC1CCCC1)C(=O)c1oc(C(C)(C)C)cc1C	9.3	-7.7	-15.7	-3.6
Cc1cc(N2CCOCC2)nc2ccccc12	·	-35.8	·	·
O=C(Nc1cccc(F)c1)c1ccccc1	23.3	-5.6	-33.1	24.0
Cc1n[nH]c(C)c1S(=O)(=O)N(CC(=O)Nc1ccc2c(c1)OCCO2)c1ccc(C(C)C)cc1	3.6	-5.8	-2.6	-0.5
SMILES	PostGolgi ctrl	BB579 growth dn	Yeast lifespan up	PostGolgi yeast
COCCn1c(SCC(=O)Nc2cc(C)cc(C)c2)nnc1C(C)C	30.0*	-31.7	-5.3	-3.8
COCc1nnc(NS(=O)(=O)c2c(C)cc(C)cc2C)s1	10.1	-4.5	9.6	0.0
COc1ccc(NC(=O)CN2CCC(Cc3ccccc3)CC2)cc1S(=O)(=O)N1CCOCC1	·	-9.4	-0.3	·
Cc1ccc(NS(=O)(=O)c2cc(C(=O)N3CCc4ccccc4C3)ccc2Cl)cc1	63.8*	-17.3	-3.1	35.2*
COc1ccccc1CNC(=O)c1ccc(OC(F)F)c(OC)c1	·	-8.7	-4.0	·
Cc1cc(C)c2nc(C(F)(F)F)nc(NCCCN3CCOCC3)c2c1	30.0	-44.3	-11.4	40.8*
C=CCNc1nc(N(c2ccccc2)c2ccccc2)nc(-n2ccnc2)n1	34.8*	-4.0	-4.6	-1.4
CCn1ccc(C(=O)Nc2ccc(S(=O)(=O)Nc3ccccc3OC)cc2)n1	1.1	-57.9	67.0*	3.8
